Results collected from several papers.
Lines come from different studies, so protocols differ.
Matrix: plasma

CN1CCc2c(c3ccccc3n2Cc2ccc(C(=O)NO)cc2)C1 — bioavailability (male CD-1 mouse; oral; 30 mg/kg): ~6%
C=CC(=O)Nc1cccc(Nc2nc(Nc3ccc(N4CCN(C(C)=O)CC4)cc3OC)ncc2C(F)(F)F)c1 — bioavailability (female mouse; oral; 20 mg/kg): 65%
COc1nc(-c2cc(C)c(N[C@@H](C)c3c(F)cc(F)cc3F)nn2)ccc1-n1cnc(C)c1 — bioavailability (male CD-1 mouse; oral; 5 mg/kg; single dose): 63.7%
CC[C@H](C)[C@@H]1NC(=O)[C@@](C)(NC(=O)[C@H](CCCNC(=N)N)NC(=O)[C@H](CC(C)C)NC(=O)[C@@H](NC(=O)[C@H](CCC(N)=O)NC(=O)[C@H](CC(C)C)NC(C)=O)[C@@H](C)O)CCCC=CCCC[C@@](C)(C(=O)N[C@@H](CC(C)C)C(=O)N[C@@H](Cc2ccc3ccccc3c2)C(N)=O)NC(=O)[C@H](CCCNC(=N)N)NC(=O)[C@H](CCC(N)=O)NC1=O — bioavailability (male BALB/c mouse; intramuscular; 5 mg/kg): 20.6%
Cc1ccc2cncc(N3CCc4c(cc(Cn5ccnc5)cc4-c4cn(C)nc4C(F)(F)F)C3=O)c2c1 — bioavailability (male CD-1 mouse; oral; 50 mg/kg): 56%
Nc1ccc(-c2ccc3ncc4ccc(=O)n(-c5cccc(C(F)(F)F)c5)c4c3c2)cn1 — bioavailability (male Swiss mouse; oral; 10 mg/kg): 54%
C=CC(=O)N1CC2CC(n3nc(-c4ccc(C(=O)Nc5ccccn5)cc4)c4c(N)ncnc43)CC2C1 (stereo not drawn) — bioavailability (male BALB/c mouse; oral; 3 mg/kg): 47%
CC(C)(Nc1nc(-c2ccccn2)nc2ccccc12)c1ccccn1 — bioavailability (female BALB/c mouse; oral; 50 mg/kg): 102%
CCN1CC(=O)NC(CC(C)C)C(=O)N(C)C(C)C(=O)NC(CC(C)C)C(=O)N2CCCC2C(=O)N(CC2CCOCC2)CC(=O)NC(CC(C)C)C(=O)N(C)C(C)C(=O)NC(C)C(=O)N2CCCC2C1=O (stereo not drawn) — bioavailability (mouse; oral; 200 mg/kg): 50%
CCCCCCCC(=O)N[C@H](CN1CCCC1)[C@H](O)c1ccc2c(c1)OCCO2 — bioavailability (CD-1 mouse; oral; 10 mg/kg): < 1%
NC[C@@H]1O[C@H](O[C@H]2[C@@H](O)[C@H](O[C@@H]3[C@@H](O)[C@H](N)C[C@H](N)[C@H]3O[C@H]3O[C@H](CO)[C@@H](O)[C@H](O)[C@H]3N)O[C@@H]2CO)[C@H](N)[C@@H](O)[C@@H]1O — bioavailability (male BALB/c mouse; oral; 500 mg/kg): 0.3%
COc1ccc2nccc(N3CCc4c(cc(Cn5ccnc5)cc4-c4cn(C)nc4C(F)(F)F)C3=O)c2c1 — bioavailability (male CD-1 mouse; oral; 10 mg/kg): 34%
O=C(Nc1nccs1)C(c1cc(F)ccc1O)N1Cc2ccccc2C1=O (stereo not drawn) — bioavailability (mouse; oral; 20 mg/kg): 26%
COc1nc2[nH]c(C(F)(F)F)nc2nc1Nc1ccc(OC(F)(F)F)cc1F — bioavailability (C57BL/6 mouse; oral; 10 mg/kg): 21%
COc1cc(OC)c2nccc(N3CCc4c(cc(Cn5ccnc5)cc4-c4cn(C)nc4C(F)(F)F)C3=O)c2c1 — bioavailability (male CD-1 mouse; oral; 50 mg/kg): 452%
CC(C)(C)c1cc(NC(=O)Nc2ccc(Oc3ccnc4[nH]c(=O)cnc34)cc2F)n(-c2ccccc2)n1 — bioavailability (BALB/c mouse; oral; 10 mg/kg): 54%
CCc1cc(OC)c2nccc(N3CCc4c(cc(Cn5ccnc5)cc4-c4cn(C)nc4C(F)(F)F)C3=O)c2c1 — bioavailability (male CD-1 mouse; oral; 50 mg/kg): 194%
O=C1Nc2cc(F)cc(F)c2C(=O)CCc2ccccc21 — bioavailability (male Swiss mouse; oral): ~20%
N[C@@H](CSSC[C@H](N)C(=O)O)C(=O)O — bioavailability (Kunming mouse; oral; 25 mg/kg): 18.6%
CC(C)c1cnn2c(NCc3ccccc3)cc(NC[C@H]3CCNC[C@@H]3O)nc12 — bioavailability (male CD-1 mouse; oral; 10 mg/kg): 30%
O=[N+]([O-])c1cccc2[nH]c(CNc3nc(N4CCOCC4)nc4c3ncn4-c3ccsc3)nc12 — bioavailability (mouse; intravenous; 1 mg/kg): 0%
CCc1cc(C(=O)NC)c2nccc(N3CCc4c(cc(Cn5ccnc5)cc4-c4cn(C)nc4C(F)(F)F)C3=O)c2c1 — bioavailability (male CD-1 mouse; oral; 50 mg/kg): 175%
CCOc1ccc(Cc2cc([C@@H]3O[C@H](CO)[C@@H](O)[C@H](O)[C@H]3O)ccc2Cl)cc1 — bioavailability (male C57BL/6 mouse; oral; 1 mg/kg): 67%
CN[C@@H](C)C(=O)N[C@H]1CN(C(=O)CC(C)C)CC[C@H]2CC[C@@H](C(=O)NC(c3ccccc3)c3ccccc3)N2C1=O — bioavailability (SCID mouse; oral; 100 mg/kg; tumour-bearing): 42.7%
CCc1ccc(Cc2cc([C@@H]3O[C@H](CO)[C@@H](O)[C@H](O)[C@H]3O)cc3c2CCC3)cc1 — bioavailability (male C57BL/6 mouse; oral; 3 mg/kg): > 100%
N#Cc1ccc(/C=C/c2nc3ccccc3c(=O)n2-c2cccc(C(=O)O)c2)cc1 — bioavailability (mouse; oral; 10 mg/kg; single dose): 50%
Cc1c(C(=O)Nc2ccccc2)sc(N)c1C(N)=O — bioavailability (male CD-1 mouse; oral; 10 mg/kg): 34%
